For 26 compounds, Activity and inhibition results are on record in ChEMBL document CHEMBL1158377, “Phenylpyrrole derivatives as neural and inducible nitric oxide synthase (nNOS and iNOS) inhibitors” (Eur J Med Chem, 2009).

One may read the inhibition as the change of the read-out against control, counted positive when it falls.

Structures are written as SMILES. Active and inactive are the calls of the source. No cut-off for these calls is given here.

Nitric oxide synthase 1 (Mus musculus), sequence (Q9Z0J4 whole entry): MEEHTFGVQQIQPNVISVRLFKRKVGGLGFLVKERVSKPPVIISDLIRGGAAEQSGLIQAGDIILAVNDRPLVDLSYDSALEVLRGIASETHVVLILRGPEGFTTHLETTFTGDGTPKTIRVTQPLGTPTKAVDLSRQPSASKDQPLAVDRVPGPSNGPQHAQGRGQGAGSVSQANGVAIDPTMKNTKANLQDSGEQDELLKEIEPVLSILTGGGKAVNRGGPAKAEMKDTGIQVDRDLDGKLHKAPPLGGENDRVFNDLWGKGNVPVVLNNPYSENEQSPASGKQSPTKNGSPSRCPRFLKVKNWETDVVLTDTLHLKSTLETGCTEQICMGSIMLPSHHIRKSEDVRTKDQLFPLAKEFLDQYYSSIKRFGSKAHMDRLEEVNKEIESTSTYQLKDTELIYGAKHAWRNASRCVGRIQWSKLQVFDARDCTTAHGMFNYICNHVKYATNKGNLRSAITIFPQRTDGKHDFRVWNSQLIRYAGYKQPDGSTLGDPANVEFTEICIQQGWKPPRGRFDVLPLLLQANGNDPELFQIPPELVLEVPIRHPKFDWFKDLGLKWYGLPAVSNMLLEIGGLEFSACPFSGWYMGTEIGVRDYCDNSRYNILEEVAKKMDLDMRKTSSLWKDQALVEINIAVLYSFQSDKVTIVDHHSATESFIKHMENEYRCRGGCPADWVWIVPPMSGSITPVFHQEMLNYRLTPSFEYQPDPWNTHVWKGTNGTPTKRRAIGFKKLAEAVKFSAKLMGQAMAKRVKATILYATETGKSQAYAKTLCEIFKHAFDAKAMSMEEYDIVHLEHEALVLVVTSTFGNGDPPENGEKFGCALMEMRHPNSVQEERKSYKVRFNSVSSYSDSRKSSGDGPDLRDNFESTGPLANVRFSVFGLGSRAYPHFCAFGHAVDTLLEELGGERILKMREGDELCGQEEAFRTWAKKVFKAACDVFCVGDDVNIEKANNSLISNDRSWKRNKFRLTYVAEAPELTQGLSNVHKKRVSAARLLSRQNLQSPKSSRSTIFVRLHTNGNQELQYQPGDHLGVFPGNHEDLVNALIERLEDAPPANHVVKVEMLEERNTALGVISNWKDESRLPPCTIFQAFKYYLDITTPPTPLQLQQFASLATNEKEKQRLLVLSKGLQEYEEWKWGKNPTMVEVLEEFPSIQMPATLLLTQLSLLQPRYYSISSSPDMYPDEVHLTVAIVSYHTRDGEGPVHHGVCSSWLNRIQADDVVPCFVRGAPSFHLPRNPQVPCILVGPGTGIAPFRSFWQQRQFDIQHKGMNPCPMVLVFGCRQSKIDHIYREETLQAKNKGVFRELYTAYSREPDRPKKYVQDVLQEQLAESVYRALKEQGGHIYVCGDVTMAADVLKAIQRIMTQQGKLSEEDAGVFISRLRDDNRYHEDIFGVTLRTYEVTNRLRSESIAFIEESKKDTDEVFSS
Nitric oxide synthase 1 (Homo sapiens), sequence (P29475 whole entry): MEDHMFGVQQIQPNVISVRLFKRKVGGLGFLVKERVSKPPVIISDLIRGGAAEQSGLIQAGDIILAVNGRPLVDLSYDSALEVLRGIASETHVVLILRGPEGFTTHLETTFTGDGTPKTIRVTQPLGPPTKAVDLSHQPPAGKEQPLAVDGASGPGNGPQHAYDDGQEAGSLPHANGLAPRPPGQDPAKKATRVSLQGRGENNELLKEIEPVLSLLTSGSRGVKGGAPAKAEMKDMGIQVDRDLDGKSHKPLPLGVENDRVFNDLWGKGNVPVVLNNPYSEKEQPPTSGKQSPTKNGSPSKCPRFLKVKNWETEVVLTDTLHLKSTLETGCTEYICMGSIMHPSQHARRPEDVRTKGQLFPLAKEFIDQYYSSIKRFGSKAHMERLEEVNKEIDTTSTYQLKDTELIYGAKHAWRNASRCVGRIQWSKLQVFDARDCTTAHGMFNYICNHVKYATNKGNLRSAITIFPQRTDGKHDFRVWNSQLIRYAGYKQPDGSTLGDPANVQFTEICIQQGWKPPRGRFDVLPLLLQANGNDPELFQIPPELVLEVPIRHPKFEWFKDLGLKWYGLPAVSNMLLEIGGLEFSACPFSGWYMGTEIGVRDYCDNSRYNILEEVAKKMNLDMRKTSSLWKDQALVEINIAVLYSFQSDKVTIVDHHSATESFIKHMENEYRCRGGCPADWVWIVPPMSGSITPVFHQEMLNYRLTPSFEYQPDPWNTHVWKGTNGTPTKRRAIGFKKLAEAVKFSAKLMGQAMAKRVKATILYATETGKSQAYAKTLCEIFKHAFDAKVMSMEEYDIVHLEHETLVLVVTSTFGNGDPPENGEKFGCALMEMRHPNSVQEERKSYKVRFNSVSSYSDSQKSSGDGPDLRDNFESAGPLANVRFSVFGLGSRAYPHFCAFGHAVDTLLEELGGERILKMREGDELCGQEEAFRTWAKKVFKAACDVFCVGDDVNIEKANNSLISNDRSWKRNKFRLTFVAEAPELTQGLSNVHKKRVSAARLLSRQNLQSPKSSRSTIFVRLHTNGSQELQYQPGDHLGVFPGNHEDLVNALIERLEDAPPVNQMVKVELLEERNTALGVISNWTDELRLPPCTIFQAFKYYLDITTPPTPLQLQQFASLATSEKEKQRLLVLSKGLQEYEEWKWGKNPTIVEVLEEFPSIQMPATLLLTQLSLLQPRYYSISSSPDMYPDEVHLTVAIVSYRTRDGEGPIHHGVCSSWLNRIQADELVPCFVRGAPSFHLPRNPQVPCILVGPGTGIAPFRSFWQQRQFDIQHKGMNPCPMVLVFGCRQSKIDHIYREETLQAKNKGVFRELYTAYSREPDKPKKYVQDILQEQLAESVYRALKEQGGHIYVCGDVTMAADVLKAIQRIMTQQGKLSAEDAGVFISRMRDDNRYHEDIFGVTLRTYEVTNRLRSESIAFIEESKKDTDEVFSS

The first assay addresses Nitric oxide synthase 1 (Mus musculus) (UniProt Q9Z0J4). The assay can be described thus: Inhibition of constitutive mitochondrial NOS in stantia nigra isolated from MPTP-induced parkinson's disease C57/Bl6 mouse model assessed as L-[3H]citrulline per mg of protein at 20 mg/kg, b.w 1 hr before MPTP challenge after 32 hrs by liquid scintillation spectroscopy. It counts as organism-based. Also on record: dose 20 mg/kg.
Details: not given
The procedure, abridged:
(§1)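 C57/Bl6 mice (22–28 g) given MPTP 15 mg/kg s.c. at 0, 2, 4, 6, 24, 26 and 28 h; single compound dose 20 mg/kg b.w. 1 h before first MPTP; controls got ethanol/saline vehicle. Killed 32 h after treatments; substantia nigra cytosol and mitochondria assayed by L-[3H]-citrulline formation, as pmol/mg protein/min. Seven experiments in triplicate, four SN each.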
As for `CNC(=O)c1ccc(-c2ccccc2N)[nH]1`, the Activity stood at 9.95 pmol/min.

Consider `Nc1ccccc1-c1ccc(C(=O)NC2CCCC2)[nH]1`, for which the Activity is 14.1 pmol/min.

Take `COc1ccc2[nH]cc(CCNC(C)=O)c2c1`: the Activity turned out to be 13.8 pmol/min.

Take `CN1CC=C(c2ccccc2)CC1`: the Activity is 25.9 pmol/min.

Another assay has the same target. The assay can be described thus: Inhibition of cytosolic nNOS in stantia nigra isolated from MPTP-induced parkinson's disease C57/Bl6 mouse model assessed as L-[3H]citrulline per mg of protein at 20 mg/kg, b.w 1 hr before MPTP challenge after 32 hrs by liquid scintillation spectroscopy.
Details: not given
It counts as organism-based. Set-up: dose 20 mg/kg. The essentials:
as §1
With `CNC(=O)c1ccc(-c2ccccc2N)[nH]1`, the Activity was 65.5 pmol/min.

Regarding `Nc1ccccc1-c1ccc(C(=O)NC2CCCC2)[nH]1`, the Activity was determined as 74.3 pmol/min.

On to `COc1ccc2[nH]cc(CCNC(C)=O)c2c1`, for which the Activity was 19.9 pmol/min.

Consider `CN1CC=C(c2ccccc2)CC1`, for which the Activity came to 83.7 pmol/min.

A further assay addresses Nitric oxide synthase 1 (Homo sapiens) (UniProt P29475). The assay can be described thus: Inhibition of nNOS.
Details: not given
For `COc1ccc(N)c(C(=O)CCNC(C)=O)c1`, the inhibition entry was “Dose-dependent effect”.

Consider `COc1ccc2[nH]cc(CCNC(C)=O)c2c1`, for which the inhibition result is “Dose-dependent effect”.

In the case of `COc1ccc(N)c(C(=O)CC(NC(C)=O)C(=O)O)c1` (stereo unspecified), the inhibition entry is “Dose-dependent effect”.

The next assay concerns the target Nitric oxide synthase 1 (Rattus norvegicus) (UniProt P29476). Kind of assay: Inhibition of nNOS in Wistar rat striata tissue homogenate assessed as conversion of L-[3H]arginine to L-[3H]citrulline at 1 mM by liquid scintillation spectroscopy. The format is tissue-based. The conditions noted are these: Striatum. The essentials:
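Male Wistar rats killed by cervical dislocation; fresh striata homogenized in Tris-HCl pH 7.6 with protease inhibitors, spun 1000g 5 min. Supernatant incubated 30 min at 37 °C with 10 µM L-arginine plus 50 nM L-[3H]-arginine, CaCl2, BH4, FAD, NADPH 0.75 mM final; compound 1 mM final in DMSO. Dowex-50W separation; citrulline by scintillation; NADPH-omitted blank subtracted. Three experiments in triplicate, four striata each.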
With `NC(=O)c1ccc(-c2ccccc2N)[nH]1`, the inhibition stood at 15%.

Turning to `Cn1c(C(N)=O)ccc1-c1ccccc1N`, the inhibition was found to be 9.56%.

In the case of `Nc1ccccc1-c1ccc(C(=O)NCc2ccccc2)[nH]1`, the inhibition came out at 7.52%.

`Nc1ccccc1-c1ccc(C(=O)NC2CCCCC2)[nH]1`: the inhibition amounted to 13.4%.

As to `CCCCNC(=O)c1ccc(-c2ccccc2N)[nH]1`, the inhibition is -0.01%.

For `Nc1ccccc1-c1ccc(C(=O)NC2CCCC2)[nH]1`, the inhibition came to 5.36%.

Regarding `Nc1ccccc1-c1ccc(C(=O)NC2CCC2)[nH]1`, the inhibition came out at 8.44%.

For `CCCCNC(=O)c1ccc(-c2cc(Cl)ccc2N)[nH]1`, the inhibition amounted to 36.5%.

Turning to `CCNC(=O)c1ccc(-c2ccccc2N)[nH]1`, the inhibition came out at 4.15%.

`CCCNC(=O)c1ccc(-c2cc(OC)ccc2N)[nH]1`: the inhibition came out at 43.5%.

In the case of `COc1ccc(N)c(-c2ccc(C(=O)NC3CC3)[nH]2)c1`, the inhibition is 32.5%.

In the case of `CCNC(=O)c1ccc(-c2cc(Cl)ccc2N)[nH]1`, the inhibition was 33.4%.

Regarding `CNC(=O)c1ccc(-c2cc(Cl)ccc2N)[nH]1`, the inhibition was found to be 17.1%.

Turning to `Nc1ccccc1-c1ccc(C(=O)NC2CC2)[nH]1`, the inhibition was found to be 2.92%.

As for `NC(=O)c1ccc(-c2cc(Cl)ccc2N)[nH]1`, the inhibition stood at 34.5%.

Regarding `COc1ccc(N)c(-c2ccc(C(=O)NC3CCCC3)[nH]2)c1`, the inhibition came to 15.3%.

For `Nc1ccc(Cl)cc1-c1ccc(C(=O)NC2CC2)[nH]1`, the inhibition amounted to 48.1%.

Turning to `COc1ccc(N)c(-c2ccc(C(=O)NCc3ccccc3)[nH]2)c1`, the inhibition came out at 8.89%.

A further assay deals with T1, Nitric oxide synthase, inducible (Mus musculus) (UniProt P29477).
T1 sequence (whole entry): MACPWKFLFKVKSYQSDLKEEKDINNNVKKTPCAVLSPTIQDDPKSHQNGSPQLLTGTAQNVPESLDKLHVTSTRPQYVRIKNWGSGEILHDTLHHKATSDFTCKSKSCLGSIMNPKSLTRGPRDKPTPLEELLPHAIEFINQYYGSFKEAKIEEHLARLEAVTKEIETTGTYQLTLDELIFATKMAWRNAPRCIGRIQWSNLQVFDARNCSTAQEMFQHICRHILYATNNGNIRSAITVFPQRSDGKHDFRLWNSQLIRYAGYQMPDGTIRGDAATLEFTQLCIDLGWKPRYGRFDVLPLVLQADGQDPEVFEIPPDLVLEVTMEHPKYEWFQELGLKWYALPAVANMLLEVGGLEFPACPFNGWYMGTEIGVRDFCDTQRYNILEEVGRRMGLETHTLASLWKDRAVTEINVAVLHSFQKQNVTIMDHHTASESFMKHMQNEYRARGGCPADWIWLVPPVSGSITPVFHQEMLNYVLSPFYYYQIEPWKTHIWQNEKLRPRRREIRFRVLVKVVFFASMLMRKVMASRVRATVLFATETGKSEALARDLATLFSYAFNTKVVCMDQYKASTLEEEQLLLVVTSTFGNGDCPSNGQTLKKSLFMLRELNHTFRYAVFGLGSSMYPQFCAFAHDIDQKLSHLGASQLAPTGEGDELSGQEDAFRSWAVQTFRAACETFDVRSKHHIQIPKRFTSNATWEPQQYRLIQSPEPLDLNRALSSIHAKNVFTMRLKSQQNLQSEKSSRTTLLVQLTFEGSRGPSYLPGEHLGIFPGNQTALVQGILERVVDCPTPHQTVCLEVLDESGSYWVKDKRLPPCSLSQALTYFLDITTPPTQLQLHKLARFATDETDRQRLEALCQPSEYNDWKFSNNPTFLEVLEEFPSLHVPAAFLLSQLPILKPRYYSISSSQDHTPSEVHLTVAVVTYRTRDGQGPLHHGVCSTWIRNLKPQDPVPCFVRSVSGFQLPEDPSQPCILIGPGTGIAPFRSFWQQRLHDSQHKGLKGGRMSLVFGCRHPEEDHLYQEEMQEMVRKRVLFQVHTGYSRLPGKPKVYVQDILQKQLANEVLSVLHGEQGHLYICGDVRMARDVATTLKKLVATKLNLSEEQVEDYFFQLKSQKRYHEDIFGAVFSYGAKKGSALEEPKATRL
Kind of assay: Inhibition of cytosolic iNOS in stantia nigra isolated from MPTP-induced parkinson's disease C57/Bl6 mouse model assessed as L-[3H]citrulline per mg of protein at 20 mg/kg, b.w 1 hr before MPTP challenge after 32 hrs by liquid scintillation spectroscopy. It counts as organism-based. Set-up: dose 20 mg/kg.
Details: not given
The essentials: as §1
Regarding `CNC(=O)c1ccc(-c2ccccc2N)[nH]1`, the Activity worked out at 5.78 pmol/min.

Turning to `Nc1ccccc1-c1ccc(C(=O)NC2CCCC2)[nH]1`, the Activity amounted to 6.53 pmol/min.

Take `COc1ccc2[nH]cc(CCNC(C)=O)c2c1`: the Activity came to 19 pmol/min.

For the compound `CN1CC=C(c2ccccc2)CC1`, the Activity amounted to 29.4 pmol/min.

For the next assay, the target named is Nitric oxide synthase, inducible (Rattus norvegicus) (UniProt Q06518). Kind of assay: Inhibition of iNOS in LPS-treated Wistar rat lung tissue homogenate assessed as conversion of L-[3H]arginine to L-[3H]citrulline at 1 mM by liquid scintillation spectroscopy.
Nitric oxide synthase, inducible (Rattus norvegicus), sequence (Q06518 whole entry): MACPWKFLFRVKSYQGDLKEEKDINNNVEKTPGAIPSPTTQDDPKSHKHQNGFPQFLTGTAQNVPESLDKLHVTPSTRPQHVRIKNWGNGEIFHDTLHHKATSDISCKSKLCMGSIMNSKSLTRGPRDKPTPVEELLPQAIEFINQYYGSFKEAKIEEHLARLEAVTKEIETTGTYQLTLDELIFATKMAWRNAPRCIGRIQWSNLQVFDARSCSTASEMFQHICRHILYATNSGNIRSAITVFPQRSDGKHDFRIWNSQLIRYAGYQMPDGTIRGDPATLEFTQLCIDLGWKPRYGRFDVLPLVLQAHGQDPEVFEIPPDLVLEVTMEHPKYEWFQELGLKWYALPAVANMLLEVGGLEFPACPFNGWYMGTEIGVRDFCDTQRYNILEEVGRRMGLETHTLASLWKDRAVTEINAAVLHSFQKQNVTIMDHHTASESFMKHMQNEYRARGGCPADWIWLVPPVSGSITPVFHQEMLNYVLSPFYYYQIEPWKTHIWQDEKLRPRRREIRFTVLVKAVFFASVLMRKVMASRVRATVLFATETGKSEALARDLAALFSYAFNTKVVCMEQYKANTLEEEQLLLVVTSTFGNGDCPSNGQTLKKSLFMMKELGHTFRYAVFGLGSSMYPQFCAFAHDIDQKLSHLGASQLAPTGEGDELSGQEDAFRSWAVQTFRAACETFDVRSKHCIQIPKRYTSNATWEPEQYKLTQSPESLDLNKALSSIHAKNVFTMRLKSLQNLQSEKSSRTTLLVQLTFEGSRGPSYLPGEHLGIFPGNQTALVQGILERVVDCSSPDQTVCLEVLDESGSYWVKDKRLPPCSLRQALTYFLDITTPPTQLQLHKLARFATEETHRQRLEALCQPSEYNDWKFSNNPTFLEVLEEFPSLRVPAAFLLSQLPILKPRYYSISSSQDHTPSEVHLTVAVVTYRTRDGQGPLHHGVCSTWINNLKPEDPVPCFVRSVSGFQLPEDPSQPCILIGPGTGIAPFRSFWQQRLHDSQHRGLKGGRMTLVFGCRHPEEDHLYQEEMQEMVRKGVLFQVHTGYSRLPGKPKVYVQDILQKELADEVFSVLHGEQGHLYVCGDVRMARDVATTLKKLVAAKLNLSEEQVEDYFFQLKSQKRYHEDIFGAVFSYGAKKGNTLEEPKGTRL
Details: not given
The procedure, abridged:
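iNOS induced in Wistar rats by LPS 20 mg/Kg i.v.; lungs taken 8 h later, homogenized in ice-cold Tris-HCl pH 7.6 with protease inhibitors, then incubated with 10 mM EDTA to remove nNOS activity. Conversion of L-[3H]-arginine to L-[3H]-citrulline at 37 °C for 30 min with NADPH, compound 1 mM final; Dowex separation, scintillation counting.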
For `NC(=O)c1ccc(-c2ccccc2N)[nH]1`, the inhibition was 3.07%.

In the case of `Cn1c(C(N)=O)ccc1-c1ccccc1N`, the inhibition is 16%.

As for `COc1ccc(N)c(-c2ccc(C(N)=O)[nH]2)c1`, the inhibition is 8.95%.

For `Nc1ccccc1-c1ccc(C(=O)NCc2ccccc2)[nH]1`, the inhibition stood at 28.1%.

As to `CNC(=O)c1ccc(-c2ccccc2N)[nH]1`, the inhibition turned out to be 32.7%.

Turning to `Nc1ccccc1-c1ccc(C(=O)NC2CCCCC2)[nH]1`, the inhibition came out at 17.2%.

In the case of `CCCCNC(=O)c1ccc(-c2ccccc2N)[nH]1`, the inhibition amounted to 7.53%.

`Nc1ccccc1-c1ccc(C(=O)NC2CCCC2)[nH]1`: the inhibition worked out at 52.8%.

As for `Nc1ccccc1-c1ccc(C(=O)NC2CCC2)[nH]1`, the inhibition worked out at 20.1%.

As for `CNC(=O)c1ccc(-c2cc(OC)ccc2N)[nH]1`, the inhibition came to 26.2%.

Turning to `CCCCNC(=O)c1ccc(-c2cc(Cl)ccc2N)[nH]1`, the inhibition amounted to 3.33%.

Take `CCCNC(=O)c1ccc(-c2ccccc2N)[nH]1`: the inhibition turned out to be 13.2%.

Consider `CCNC(=O)c1ccc(-c2ccccc2N)[nH]1`, for which the inhibition came out at 20.5%.

Regarding `CCCNC(=O)c1ccc(-c2cc(OC)ccc2N)[nH]1`, the inhibition came to 6.78%.

With `COc1ccc(N)c(-c2ccc(C(=O)NC3CC3)[nH]2)c1`, the inhibition worked out at 21.4%.

On to `CCNC(=O)c1ccc(-c2cc(Cl)ccc2N)[nH]1`, for which the inhibition turned out to be 2.8%.

As to `CNC(=O)c1ccc(-c2cc(Cl)ccc2N)[nH]1`, the inhibition amounted to 1.27%.

Take `Nc1ccccc1-c1ccc(C(=O)NC2CC2)[nH]1`: the inhibition was -1.1%.

Take `NC(=O)c1ccc(-c2cc(Cl)ccc2N)[nH]1`: the inhibition worked out at 5.34%.

In the case of `COc1ccc(N)c(-c2ccc(C(=O)NC3CCCC3)[nH]2)c1`, the inhibition stood at 26.2%.

On to `Nc1ccc(Cl)cc1-c1ccc(C(=O)NC2CC2)[nH]1`, for which the inhibition came to 7.2%.

Regarding `COc1ccc(N)c(-c2ccc(C(=O)NCc3ccccc3)[nH]2)c1`, the inhibition came to 22.4%.

Test system in the next assay: not listed separately
The assay can be described thus: Binding affinity to CaCAM.
Details: not given
On to `NC(=O)c1ccc(-c2ccccc2N)[nH]1`, for which the outcome was inactive.

Take `Cn1c(C(N)=O)ccc1-c1ccccc1N`: the outcome was inactive.

Regarding `COc1ccc(N)c(-c2ccc(C(N)=O)[nH]2)c1`, the outcome was inactive.

Regarding `Nc1ccccc1-c1ccc(C(=O)NCc2ccccc2)[nH]1`, the outcome was inactive.

As for `CNC(=O)c1ccc(-c2ccccc2N)[nH]1`, the result was inactive.

Consider `Nc1ccccc1-c1ccc(C(=O)NC2CCCCC2)[nH]1`, for which the result was inactive.

For `CCCCNC(=O)c1ccc(-c2ccccc2N)[nH]1`, the result was inactive.

On to `Nc1ccccc1-c1ccc(C(=O)NC2CCCC2)[nH]1`, for which the outcome was inactive.

For `Nc1ccccc1-c1ccc(C(=O)NC2CCC2)[nH]1`, the outcome was inactive.

On to `CNC(=O)c1ccc(-c2cc(OC)ccc2N)[nH]1`, for which the outcome was inactive.

`CCCCNC(=O)c1ccc(-c2cc(Cl)ccc2N)[nH]1`: the result was inactive.

`CCCNC(=O)c1ccc(-c2ccccc2N)[nH]1`: the outcome was inactive.

For the compound `CCNC(=O)c1ccc(-c2ccccc2N)[nH]1`, the outcome was inactive.

`CCCNC(=O)c1ccc(-c2cc(OC)ccc2N)[nH]1`: the outcome was inactive.

On to `COc1ccc(N)c(-c2ccc(C(=O)NC3CC3)[nH]2)c1`, for which the outcome was inactive.

In the case of `CCNC(=O)c1ccc(-c2cc(Cl)ccc2N)[nH]1`, the result was inactive.

For `CNC(=O)c1ccc(-c2cc(Cl)ccc2N)[nH]1`, the result was inactive.

On to `Nc1ccccc1-c1ccc(C(=O)NC2CC2)[nH]1`, for which the outcome was inactive.

In the case of `NC(=O)c1ccc(-c2cc(Cl)ccc2N)[nH]1`, the result was inactive.

`COc1ccc(N)c(-c2ccc(C(=O)NC3CCCC3)[nH]2)c1`: the result was inactive.

`Nc1ccc(Cl)cc1-c1ccc(C(=O)NC2CC2)[nH]1`: the result was inactive.

For the compound `COc1ccc(N)c(-c2ccc(C(=O)NCc3ccccc3)[nH]2)c1`, the result was inactive.

The next assay has as its target T1, Nitric oxide synthase, inducible (Mus musculus). The assay can be described thus: Inhibition of inducible mitochondrial NOS in stantia nigra isolated from MPTP-induced parkinson's disease C57/Bl6 mouse model assessed as L-[3H]citrulline per mg of protein at 20 mg/kg, b.w 1 hr before MPTP challenge after 32 hrs by liquid scintillation spectroscopy. The format is organism-based. Also on record: dose 20 mg/kg.
Details: not given
The essentials: as §1
For `CNC(=O)c1ccc(-c2ccccc2N)[nH]1`, the Activity stood at 7.46 pmol/min.

`Nc1ccccc1-c1ccc(C(=O)NC2CCCC2)[nH]1`: the Activity was 9.45 pmol/min.

Consider `COc1ccc2[nH]cc(CCNC(C)=O)c2c1`, for which the Activity was found to be 23.6 pmol/min.

Turning to `CN1CC=C(c2ccccc2)CC1`, the Activity is 43.8 pmol/min.
